# Reference: ChEMBL document CHEMBL4834426, “Antimalarial Benzimidazole Derivatives Incorporating Phenolic Mannich Base Side Chains Inhibit Microtubule and Hemozoin Formation: Structure-Activity Relationship and In Vivo Oral Efficacy Studies” (J Med Chem, 2021)
# Experiments:
# [1] = tested on: Hemozoin; assay: Inhibition of beta-hematin formation […] incubated for 5 hrs by NP40 detergent-mediated assay
# In short: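 Cell-free β-hematin formation assay in NP-40 (305.5 μM) lipid-mimic medium. Compounds from 20 mM stock serially diluted across wells, in duplicate. Hematin suspended in 1 M acetate buffer pH 4.8; plates incubated ~5 h at 37 °C. Then pyridine solution (with HEPES pH 7.4) and acetone added; absorbance at 405 nm. IC₅₀ by curve fit.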
# [2] = tested on: Plasmodium berghei; assay: Antimalarial activity against GFP-transfected Plasmodium berghei ANKA infected in NMRI mouse model assessed as reduction in parasitemia at 50 mg/kg, po dosed 4 times relative to control; type: functional; set-up: scale not given: the % may be the effect or the level left
# In short: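 Mice (n = 3) infected with GFP-transfected P. berghei ANKA. Compound in 70% Tween-80/30% ethanol, diluted 10-fold in water, given orally at 4, 24, 48 and 72 h post-infection. Blood taken day 4 (96 h); parasitemia by flow cytometry, detection limit 0.1%. Activity = difference in mean % parasitemia between control and treated, as % of control.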
# [3] = tested on: Plasmodium falciparum; assay: Antiplasmodial activity against […] Plasmodium falciparum NF54 early gametocytes transfected with GFP-Luc […] at 1 uM incubated for 48 hrs by microscopy based luciferase reporter gene assay relative to control; type: functional
# In short: (§1)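 NF54-Pfs16-GFP-Luc gametocytes, assays set up day 5 (early, stage II/III) or day 10 (late, stage IV/V). Culture at 2−3% gametocytemia, 1.5% hematocrit, 48 h drug exposure at 37 °C under 90% N₂/5% O₂/5% CO₂. Lysates mixed with luciferin; bioluminescence read with 10 s integration. Dual-point: one biological repeat in technical triplicate. Methylene blue (5 μM) reference.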
# [4] = Half life in Balb/c mouse at 3 mg/kg, iv measured up to 24 hrs by LC-MS/MS analysis; type: ADME, organism-based; settings: in vivo
# In short: (§2)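 Intravenous dosing in male Balb/c mice, fed ad libitum. Tail-vein blood sampled into heparinized tubes at 0.17, 0.5, 1, 3, 5, 7, 9 and 24 h, frozen at −80 °C. Blood extracted by acetonitrile protein precipitation with internal standard; LC−MS/MS quantitation, LOQ 2 ng/mL. Noncompartmental analysis based on curve stripping.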
# [5] = tested on: Plasmodium falciparum; assay: Antiplasmodial activity against […] Plasmodium falciparum NF54 early gametocytes transfected with GFP-Luc […] at 5 uM incubated for 48 hrs by microscopy based luciferase reporter gene assay relative to control; type: functional; in short: as §1
# [6] = Clearance in Balb/c mouse at 3 mg/kg, iv measured up to 24 hrs by LC-MS/MS analysis; type: ADME, organism-based; settings: in vivo; in short: as §2
# [7] = AUC (0 to t) in Balb/c mouse at 3 mg/kg, iv measured up to 24 hrs by LC-MS/MS analysis; type: ADME, organism-based; set-up: dose 3 mg/kg, time <=24; settings: in vivo; in short: as §2
# [8] = Resistance index, ratio of IC50 for antimalarial activity against asexual blood stage multi drug-resistant Plasmodium falciparum K1 to IC50 for antimalarial activity against asexual blood stage drug-sensitive Plasmodium falciparum NF54; type: functional
# In short: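 Resistance index is IC₅₀(K1)/IC₅₀(NF54). Both IC₅₀s came from the [³H]-hypoxanthine incorporation assay, as means of ≥2 independent experiments.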
# [9] = tested on: Plasmodium falciparum; assay: Antiplasmodial activity against […] Plasmodium falciparum NF54 early gametocytes transfected with GFP-Luc […] incubated for 48 hrs by microscopy based luciferase reporter gene assay relative to control; type: functional, organism-based; settings: NF54, 48 h
# In short: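 Transgenic NF54-Pfs16-GFP-Luc gametocytes, read by luciferase reporter. Early assays were set up on day 5 (50% stage II/50% stage III) and late assays on day 10 (40% stage IV/60% stage V). Luciferin was added to lysates at room temperature and bioluminescence read. Methylene blue (5 μM) was the reference. Single-point screens at 1 and 5 μM used n=1 in technical triplicate. IC₅₀ came from a normalized nonlinear fit, n≥3 in triplicate.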
# [10] = Cmax in Balb/c mouse at 10 mg/kg, po measured up to 24 hrs by LC-MS/MS analysis; type: ADME, organism-based; set-up: route oral, dose 10 mg/kg, time <=24; settings: in vivo
# In short: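 Male Balb/c mice, not fasted, food and water ad libitum; single oral dose. Tail-vein blood into heparinized tubes at 0.5, 1, 3, 5, 7, 9 and 24 h, stored at −80 °C. Whole blood protein-precipitated with acetonitrile containing internal standard, analyzed by LC−MS/MS (LOQ 2 ng/mL). Parameters by noncompartmental analysis with curve stripping. Mean of three mice per point.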
structure (smiles),measurement,setting,value
CCNCc1cc(Cl)cc(Nc2nc3cc(F)c(F)cc3n2Cc2ccc(C(F)(F)F)cc2)c1O,IC50,[1],18.1 µM
same,Activity,[2],98%
same,inhibition at 1 µM,[3],62%
same,half-life,[4],6.3 h
same,inhibition at 5 µM,[5],91%
same,clearance,[6],12.6 mL/min/kg
same,AUCt,[7],443 µmol·min/L
same,Ratio IC50,[8],0.42
same,IC50,[9],0.46 µM
same,Cmax,[10],400 nM
